Source: paper PMC12297526 (Communications Chemistry, 2025)
Like-named read-outs stand apart in the source and are kept apart here.

Legend:
[1] = cited from earlier work; for pMn: 11 (supplement), 8, 17, 18, 34
[2] = pH 7.4, 25 °C, [Cu(II)] = 10^-5 M; cited from earlier work
[3] = pH-potentiometric titration, thermodynamic stability constants of Mn; format: physicochemical; conditions: for log KMnL: I = 0.1 M KCl, 25 °C, mean ± SD, n = 3
In short: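 Ligand and Mn(II) (1.05:1 molar) in 0.1 M KCl titrated with 0.5 M NaOH from pH 1.7 to 12.0 at 25 °C under nitrogen. MnCl2 stock held at pH 6 and calibrated by ICP-MS. Data fitted for stability constants and speciation; titrations in triplicate. pMn calculated at pH 7.4.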

[4] = log P estimation by UPLC retention time; format: physicochemical; conditions: estimated from UPLC retention time with calibration standards
In short: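 Complexes and standards (DMSO, DMF, pyridine, phenol, nitrobenzene) run on reversed-phase UPLC. C18, 2.5 μm, 2.1 × 100 mm column; 10 mM ammonium acetate/ACN gradient at 0.4 mL min−1. Calibration of log TR against known log P for the standards; complex log P read from its retention time.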

Solubility in pure water = format: physicochemical; conditions: 25 °C
normal BALB/c mice = assay: In vivo T1-weighted MRI of normal mice, 3.0 T clinical scanner; conditions: intravenous, 0.05 mmol kg^−1
In short: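 Male BALB/c mice (25 ± 3 g) anaesthetised with avertin (0.6 mL per 20 g) and imaged in a mouse coil at 3.0 T. Coronal and transverse T1-weighted baseline scans taken, then complex given i.v. in PBS pH 7.4 at 0.05 mmol kg−1 and scanning continued ~30 min. Relative enhancement = (SIpost – SIpre)/SIpre × 100% from ROIs on liver and kidney.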

[5] = 20 MHz, 298 K; cited from earlier work
[6] = 0.1 M KCl; ref 4 (supplement), 15; cited from earlier work
Zn = format: physicochemical; conditions: pH = 6.0, 25 mM Zn(II), 37 °C, 1 mM complex; mean ± SD, n = 3
[7] = complexes with heptadentate ligands

Mn(EDTA)
pMn ([1]; 0.15 M NaCl): 7.83
half-life (t1/2) [2]: 0.08 h

O=C(O)CN1CCN(CC(=O)O)Cc2cccc(n2)CN(CC(=O)O)CC1 [PCTA]
log KMnL [1, 7]: 16.83

O=C([O-])CN1CCNCCNCCN(CC(=O)[O-])CC1.[Mn+2] [Mn(1,4-DO2A)]
log KMnL [3]: 15.5
pMn ([3]; pH 7.4, [Mn(II)] = [L] = 10^−5 M): 7.20
log P [4]: 0.57
Solubility (Solubility in pure water): 260 mg/mL
excretion route / organ preference seen by MRI (normal BALB/c mice): predominantly excreted through the renal route
log KMnL ([1]; introduction, Mn(1,4-DO2A) vs Mn(NOTA)): 16.1
half-life (t1/2) [2]: 48 h
^20r1 (relaxivity) [5]: 2.1 mM⁻¹ s⁻¹

O=C([O-])CN1CCNCCN(CC(=O)[O-])CCNCC1.[Mn+2] [Mn(1,7-DO2A)]
log KMnL [3]: 14.7
log P [4]: 0.47

O=C([O-])CN1CCNCCN(CC(=O)[O-])Cc2cccc(n2)C1.[Mn+2] [Mn(3,9-PC2A)]
pMn ([1]; 0.15 M NaCl): 8.64
log KMnL ([1]; 0.15 M NaCl, 11 (supplement), 17): 17.09
half-life (t1/2) [2]: 21 h

O=C(O)CN1CCNCCN(CC(=O)O)CCNCC1 [1,7-DO2A]
Σ log KiH [6]: 28.05

O=C(O)CN1CCNCCN(CC(=O)O)CCN(CC(=O)O)CC1 [DO3A]
log KMnL [1, 7]: 16.55

CCOc1ccc(C[C@@H](CN(CCN(CC(=O)[O-])CC(=O)[O-])CC(=O)[O-])N(CC(=O)[O-])CC(=O)[O-])cc1.[Gd+3].[Na+].[Na+] [Gd(EOB-DTPA)]
t1/2 (dissociation half-life) (Zn): 0.25 h
